GalR3 antagonist = GalR3 antagonists in HEK293 cells, primary screen, cell-based, fluorescence readout; HEK293 GalR3-CNG cAMP membrane potential fluorescence; galR3 body fused to GalR1 C-terminus; inhibition, % at 3 µM; 360,000 tested, 0.44% active; AID 651719, 2012;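 active means inhibition above the screen-wide average plus 3 SD, cut at about 13% in these data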;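 further: forskolin and galanin both at EC90 stimulate the cells; cAMP rise reported by CNG channel membrane potential dye signal; 0% = forskolin plus galanin with DMSO and 100% = forskolin alone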
Target sequence (O60755 1-299 limits assumed): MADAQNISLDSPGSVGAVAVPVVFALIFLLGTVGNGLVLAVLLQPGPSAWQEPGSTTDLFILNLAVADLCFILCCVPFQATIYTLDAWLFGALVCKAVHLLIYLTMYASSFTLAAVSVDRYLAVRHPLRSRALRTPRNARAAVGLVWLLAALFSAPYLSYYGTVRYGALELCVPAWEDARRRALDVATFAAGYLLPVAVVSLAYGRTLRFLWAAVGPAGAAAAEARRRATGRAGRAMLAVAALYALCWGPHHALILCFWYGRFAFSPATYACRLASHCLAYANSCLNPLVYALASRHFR
Gli-Sufu block = Gli-Sufu pathway antagonists, primary screen, luciferase luminescence, Sufu-KO-LIGHT cells, uHTS | 340,000 tested, 0.74% active | inhibition, % at 5 µM | Sufu-KO-LIGHT fibroblasts, Gli luciferase reporter luminescence | AID 588413, 2011;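 active means inhibition above about 55%, limit read from the data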;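 further: 0% = DMSO-treated cells and 100% = wells with medium but no cells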
697 NFkB inh = inhibitors of PMA/ionomycin-induced NF-kB reporter, 697 cells, primary screen, B-cell NF-kB inhibitor project, cell-based, luminescence, uHTS; 697 B-cell NF-kB luciferase reporter, 16 h; inhibition, % at 4 µM; 330,000 tested, 0.33% active; in the data active means inhibition above about 35%
Jurkat NFkB inh = inhibitors of induced NF-kB luciferase reporter, primary screen, TCR NF-kB activation inhibitor project, cell-based, luminescence, uHTS | inhibition, % at 4 µM | Jurkat, PMA/ionomycin-induced NF-kB luciferase reporter | AID 435003, 2010 | 330,000 tested, 0.53% active; in the data active means inhibition above about 50%
NR2E3 ag-1 = NR2E3 agonists in two-hybrid cells, primary screen, cell-based, luminescence, CHO-S, Gal4-NCOR/VP16-NR2E3. Photoreceptor-specific nuclear receptor (Homo sapiens), Q9Y5X4. luciferase. inhibition of corepressor binding, % at 3.98 µM. 360,000 tested, 0.35% active. AID 602229, 2012;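 active means inhibition above the mean of all tested compounds plus 3 SD, cut at about 70% in these data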;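 further: 0% = DMSO with NR2E3 transfected cells and 100% = cells lacking NR2E3 construct; higher means lower luciferase signal from less NR2E3 corepressor binding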
NR2E3 ag-2 = inhibitors of NR2E3-RetCOR corepressor binding, primary screen, NR2E3 agonist project, biochemical, TR-FRET, GST-NR2E3, biotin-RetCOR. 1536-well. 320,000 tested, 0.12% active. Photoreceptor-specific nuclear receptor (Homo sapiens), Q9Y5X4. inhibition of corepressor binding, % at 4.78 µM;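 active means percent inhibition above the cutoff of mean plus 3 SD of all tested compounds, set per screening campaign, cut at about 20% in these data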;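 further: 0% = DMSO wells and 100% = biotin wells as full block of FRET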
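Material: NR2E3–RetCOR corepressor complex / Incubation: Compound–protein incubation for 5 h at 4 °C / Dosing: compound at 4.8 µM, single dose / Detection: time-resolved FRET / Benchmarks: high control biotin, low control 0.6% DMSO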
NR2E3 ag conf = NR2E3 agonist confirmation in cells, cell-based, luminescence, CHO-S two-hybrid | AID 624378, 2012 | inhibition, % at 3.98 µM | CHO-S mammalian two-hybrid NR2E3-NCOR, luciferase luminescence | 2,300 tested, 51% active | shares compounds with NR2E3 ag-1;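 active means average inhibition above a cutoff equal to the mean inhibition of all tested compounds plus one SD, cut at about 70% in these data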;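 further: 0% = DMSO in NR2E3 cells and 100% = DMSO in cells lacking NR2E3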
VP16 counter = GAL4-VP16 reporter modulators, confirmation, counter-screen for NR2E3 agonist project, cell-based, luminescence, CHO-S, high throughput | shares compounds with NR2E3 ag-1 | CHO-S GAL4-VP16 luciferase reporter | inhibition, % at 3.98 µM | 2,300 tested, 29% active;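 active means mean inhibition above a cutoff equal to the average over all tested compounds plus one standard deviation, cut at about 70% in these data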;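 further: luciferase from a UAS reporter driven by GAL4-VP16 transactivation; 0% = DMSO with VP16-transfected cells and 100% = DMSO with cells lacking VP16; higher means less reporter light so more repression of VP16 activity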
The depositor's hits bear a star; / = no result given. This is a sample that favours compounds with a hit; in the whole collection about 1.8% have one here.

SMILES	GalR3 antagonist	Gli-Sufu block	697 NFkB inh	Jurkat NFkB inh	NR2E3 ag-1	NR2E3 ag-2	NR2E3 ag conf	VP16 counter
CC(=O)NC(c1ccccc1)c1cc([N+](=O)[O-])c2cccnc2c1O (stereo not drawn)	1	-2	-237	13	57	-8	94*	31
CCCN(CCC)S(=O)(=O)c1ccc(C(=O)Nc2nnc(CSC)o2)cc1	0	-2	1	11	56	-2	53	23
CCCCCn1c(N2CCN(c3cccc(Cl)c3)CC2)nc2c1c(=O)[nH]c(=O)n2C	-3	-10	-31	2	-15	-1	/	/
COc1ccc(-c2cc(NC(=O)Cc3c[nH]c4ccccc34)ccc2Nc2cccnc2)c(OC)c1	-7	/	/	/	/	/	/	/
NC(=S)NN=C1c2ccccc2-c2cc(Br)ccc21	-7	15	/	/	85*	/	-5	-27
O=S1(=O)N[C@@H](Cc2ccccc2)COc2cccc(NCCO)c21	-1	/	/	/	/	/	/	/
CN(C)c1ccc(Sc2ccc3nc(N)nc(N)c3c2)cc1	1	/	/	/	76*	/	36	52
CN1[C@@H](COCc2ccccc2)C=CS1(=O)=O	-1	/	/	/	1	/	/	/
Cc1cccc(-c2nc(CSCC(=O)N3CCN(c4ccccn4)CC3)c(C)o2)c1	-4	7	-11	7	78*	-2	81*	56
CCC(C(=O)NC1CCCC1)n1c(C2CC2)nc2ccccc21 (stereo not drawn)	-8	/	/	/	/	/	/	/
c1coc(CN(Cc2ccco2)c2ncnc3c2oc2ccccc23)c1	/	24	-34	19	68	0	77*	60
CCCc1nc2c(=O)n(C)c(=O)nc-2n(C)n1	-4	59*	/	/	104*	/	101*	86*
CCCCCCCCN1C(=O)[C@@H](CC(=O)NCC23CC4CC(CC(C4)C2)C3)C[C@@]2(C(=O)OC)C1=C[C@H](C(C)(C)C)O[C@@H]2C	-4	/	/	/	/	/	/	/
C[C@@H]1CN([C@@H](C)CO)C(=O)CCCn2cc(nn2)CO[C@H]1CN(C)C(=O)Nc1ccccc1F	0	/	/	/	/	/	/	/
CCN(CC)CCCNC(=O)c1cc2c(-c3cccc(OC)c3)nn(C)c2s1	-12	6	-15	-85	-23	-1	/	/
O=C(O)c1sccc1SCc1ccc(Cl)c(Cl)c1	-3	11	-19	-13	-17	1	/	/
Cc1cc2c(nc1C)CCCN2S(=O)(=O)c1ccc(F)cc1	-7	/	/	/	/	/	/	/
O=C(NCc1ccccc1)C(c1c(F)cccc1Cl)N(C(=O)c1csnn1)C1CC1 (stereo not drawn)	-10	-3	3	-6	16	-3	/	/
CCN=C1NC(c2cccc(Cl)c2)C(C(=O)OC)=C(C)N1Cc1ccccc1C(F)(F)F (stereo not drawn)	-6	/	/	/	/	/	/	/
Cc1cc2c(c(=O)o1)[C@@]1(C(=O)N(C)c3ccccc31)C1=C(CCCC1=O)O2	-5	/	/	/	/	/	/	/
CN1/C(=C\C=C(/C#N)C(=O)Nc2ccccc2F)C(C)(C)c2ccccc21	-3	9	15	4	4	4	/	/
O=C(NCc1cccc(C(F)(F)F)c1)C1CC2Cn3c(nc4ccccc43)C2N1Cc1ccccc1 (stereo not drawn)	7	6	0	-5	-3	0	/	/
O=C1c2ccccc2C(=O)c2c1oc(C(F)(F)F)c2C(=O)c1ccccc1	-2	-11	-4	19	112*	4	98*	87*
O=C(N[C@H](Cc1ccccc1)C(=O)NCC1CCCO1)[C@H]1O[C@@H](n2ccc(=O)[nH]c2=O)[C@H](O)[C@@H]1O (stereo partly drawn)	-4	/	/	/	/	/	/	/
CCOC(=O)c1c2c(n(-c3ccc(OC)cc3)c1C)C(=O)C(=O)c1ccccc1-2	/	10	/	/	62	/	30	-16
SMILES	GalR3 antagonist	Gli-Sufu block	697 NFkB inh	Jurkat NFkB inh	NR2E3 ag-1	NR2E3 ag-2	NR2E3 ag conf	VP16 counter
Fc1ccccc1CNc1ncnc2sccc12	-10	12	-24	4	100*	1	88*	71*
NC(=S)NN=Cc1nccc2c(C(F)(F)F)cccc12	-3	/	/	/	65	/	-10	21
COc1ccccc1NC(=O)Cc1nn(C)c(=O)c2ccccc12	/	47	-34	18	74*	1	73*	69
COc1ccc2[nH]c(C(=O)Nc3ccc(C)c(F)c3)cc2c1	-7	-29	-28	-49	-95	4	/	/
N#CCc1ccc(NS(=O)(=O)c2ccc(C3CCCCC3)cc2)cc1	-4	22	/	/	76*	5	92*	72*
O=C(Nc1ccc(OCC(F)(F)C(F)F)c(C(F)(F)F)c1)c1ccccc1	-3	-4	-2	-10	-13	0	/	/
C/C(=N/NS(=O)(=O)c1ccc(CC(C)C)cc1)c1ccncc1	-3	39	-43	5	104*	-2	21	45
CCc1nnc(NC(=O)c2nc(S(=O)(=O)Cc3ccc(C)cc3)ncc2Cl)s1	-7	31	-25	9	54	3	59	13
O=[N+]([O-])c1cc(C(F)(F)F)cc([N+](=O)[O-])c1NCCNC(=S)Nc1ccc(Cl)c(Cl)c1	-4	1	-12	7	65	2	98*	25
COC(=O)[C@]12CCCCC=C1N(Cc1ccc(Cl)cc1Cl)C(=O)[C@H](CC(=O)NCc1ccc(OC)c(OC)c1)C2	-8	/	/	/	-26	/	/	/
Cc1ccc(OCc2nnc(SCc3nc4ccccc4[nH]3)n2Cc2ccco2)cc1	-3	36	-22	4	49	-5	66	65
Cc1nc2ccc(NS(=O)(=O)c3ccc(C)c(C)c3)cc2s1	-5	7	-25	-3	81*	2	96*	80*
Cc1cc(C(=O)Nc2ccc(Cl)cc2)c(C)n1-c1ccccc1	-3	69*	-81	37	88*	1	82*	55
O=C(CCCc1nc2ccccc2s1)Nc1nccs1	-9	1	-50	4	-14	3	/	/
CC(C)(C)c1ccc(-c2n[nH]c(=S)n2C2CCCC2)cc1	-7	14	-2	3	65	-1	72*	61

Screens: PubChem, several laboratories
